Format in all cases: functional
A short description of experiment [1]: Antiproliferative activity against human Panel NCI-58 (58 Carcinoma cell lines) assessed as reduction in mean cell growth at 10 uM. More on the design: scale not given: the % may be the effect or the level left. Summed up:
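NCI 58-cell-line screen covering leukemia, NSCLC, colon, CNS, melanoma, ovarian, renal, prostate and breast lines. Compounds given once at […] (micromolar per the line). Percent inhibition taken as 100 minus growth percent. Panel line reports the mean over all 58 lines.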

Experiment [2] relates to Panel breast (Carcinoma cell lines). Description: Antiproliferative activity against human Panel breast (6 Carcinoma cell lines) assessed as reduction in mean cell growth. In outline:
(§1)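 NCI five-dose testing across the 58-line panel gives GI50, TGI and LC50 for each line. Subpanel lines report mean GI50 for each of the nine cancer types.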

For experiment [3], the system named is Panel prostate (Carcinoma cell lines). Nature of the experiment: Antiproliferative activity against human Panel prostate (2 Carcinoma cell lines) assessed as reduction in mean cell growth. Summed up:
as §1

Experiment [4] relates to Panel renal (Carcinoma cell lines). Description: Antiproliferative activity against human Panel renal (8 Carcinoma cell lines) assessed as reduction in mean cell growth. Summed up:
as §1

Experiment [5] deals with Panel ovarian (Carcinoma cell lines). Nature of the experiment: Antiproliferative activity against human Panel ovarian (7 Carcinoma cell lines) assessed as reduction in mean cell growth. In outline:
as §1

The subject of experiment [6] is Panel CNS (Carcinoma cell lines). Nature of the experiment: Antiproliferative activity against human Panel CNS (6 Carcinoma cell lines) assessed as reduction in mean cell growth. In outline:
as §1

The test system of experiment [7] is Panel melanoma (Carcinoma cell lines). Nature of the experiment: Antiproliferative activity against human Panel melanoma (9 Carcinoma cell lines) assessed as reduction in mean cell growth. In outline: as §1
In experiment [8] the test system is Panel colon (Carcinoma cell lines). Description: Antiproliferative activity against human Panel colon (7 Carcinoma cell lines) assessed as reduction in mean cell growth. Summed up: as §1
Experiment [9] in a line: Antiproliferative activity against human Panel non-small cell lung cancer (8 Carcinoma cell lines) assessed as reduction in mean cell growth. The settings on record: Non-small cell lung cancer cell line. Summed up: as §1
The subject of experiment [10] is Panel leukemia (Carcinoma cell lines). Nature of the experiment: Antiproliferative activity against human Panel leukemia (5 Carcinoma cell lines) assessed as reduction in mean cell growth. Summed up:
as §1

In another experiment the test system is MDA-MB-468. Description: Antiproliferative activity against human MDA-MB-468 cells assessed as reduction in cell growth. Summed up:
as §1

For the next experiment, the system named is PC-3. Description: Antiproliferative activity against human PC-3 cells assessed as reduction in cell growth. Summed up: as §1
The subject of a further experiment is RXF 393. Description: Antiproliferative activity against human RXF 393 cells assessed as reduction in cell growth. In outline: as §1
A further experiment has as its system NCI/ADR-RES. Nature of the experiment: Antiproliferative activity against human NCI/ADR-RES cells assessed as reduction in cell growth. In outline: as §1
Another experiment relates to SK-MEL-5. Nature of the experiment: Antiproliferative activity against human SK-MEL-5 cells assessed as reduction in cell growth. In outline: as §1
The test system of another experiment is SNB-75. Description: Antiproliferative activity against human SNB-75 cells assessed as reduction in cell growth. In outline: as §1
The next experiment deals with HCT-15. Nature of the experiment: Antiproliferative activity against human HCT-15 cells assessed as reduction in cell growth. Summed up:
as §1

In the next experiment the test system is COLO 205. Description: Antiproliferative activity against human COLO 205 cells assessed as reduction in cell growth. Summed up: as §1
Another experiment deals with HOP-92. Description: Antiproliferative activity against human HOP-92 cells assessed as reduction in cell growth. In outline: as §1
The next experiment relates to K562. Nature of the experiment: Antiproliferative activity against human K562 cells assessed as reduction in cell growth. Summed up:
as §1

From ChEMBL document CHEMBL5257027 (Eur J Med Chem, 2016) come the findings set out here.

As to `COc1cccc(-c2nn(-c3ccccc3)cc2-c2ccnc(NCCNC(=O)Nc3ccc(Cl)c(Cl)c3)c2)c1`, the Activity in experiment [1] was >80%. The GI50 in experiment [2] came to 3.35 µM; in experiment [3] it was 5.95 µM; in experiment [4], 4.63 µM; in experiment [5], 4.72 µM; in experiment [6], 7.19 µM; in [7], 4.15 µM. The GI50 in [8] is 3.73 µM; in [9] it was 3.02 µM; in experiment [10] it was 3.4 µM.
For the compound `COc1cccc(-c2nn(-c3ccccc3)cc2-c2ccnc(NCCCNC(=O)c3cccc(C(F)(F)F)c3)c2)c1`, the concentration for 50% growth inhibition (GI50) in the experiment with MDA-MB-468 amounted to 1.95 µM; in the experiment with PC-3, 3.18 µM; in the experiment with RXF 393 it was 2.2 µM; with NCI/ADR-RES, 3.54 µM; in the experiment with SK-MEL-5, 1.54 µM; in the experiment with SNB-75, 17 µM. In addition, the 50% growth inhibitory concentration (GI50) with HCT-15 amounted to 3.4 µM; with COLO 205, 3.33 µM; in the experiment on HOP-92 it was 2.48 µM; with K562, 3.69 µM.

As usually defined, the GI50 is the concentration that inhibits growth by half.
